Compound activity deposited in PubChem by Sanford-Burnham Center for Chemical Genomics.
HKDC1 act: HKDC1 hexokinase activators, primary screen, biochemical, fluorescence, uHTS | hit rate 0.056% among 340,000 | recombinant HKDC1, G6PDH/diaphorase resazurin fluorescence; stronger effect = lower value | activity change, negative = activation, % at 20 µM;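 active = activation of 40% or more at 20 µM, a change of -40% or lower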
Target sequence (Q2TB90 whole entry, looked up): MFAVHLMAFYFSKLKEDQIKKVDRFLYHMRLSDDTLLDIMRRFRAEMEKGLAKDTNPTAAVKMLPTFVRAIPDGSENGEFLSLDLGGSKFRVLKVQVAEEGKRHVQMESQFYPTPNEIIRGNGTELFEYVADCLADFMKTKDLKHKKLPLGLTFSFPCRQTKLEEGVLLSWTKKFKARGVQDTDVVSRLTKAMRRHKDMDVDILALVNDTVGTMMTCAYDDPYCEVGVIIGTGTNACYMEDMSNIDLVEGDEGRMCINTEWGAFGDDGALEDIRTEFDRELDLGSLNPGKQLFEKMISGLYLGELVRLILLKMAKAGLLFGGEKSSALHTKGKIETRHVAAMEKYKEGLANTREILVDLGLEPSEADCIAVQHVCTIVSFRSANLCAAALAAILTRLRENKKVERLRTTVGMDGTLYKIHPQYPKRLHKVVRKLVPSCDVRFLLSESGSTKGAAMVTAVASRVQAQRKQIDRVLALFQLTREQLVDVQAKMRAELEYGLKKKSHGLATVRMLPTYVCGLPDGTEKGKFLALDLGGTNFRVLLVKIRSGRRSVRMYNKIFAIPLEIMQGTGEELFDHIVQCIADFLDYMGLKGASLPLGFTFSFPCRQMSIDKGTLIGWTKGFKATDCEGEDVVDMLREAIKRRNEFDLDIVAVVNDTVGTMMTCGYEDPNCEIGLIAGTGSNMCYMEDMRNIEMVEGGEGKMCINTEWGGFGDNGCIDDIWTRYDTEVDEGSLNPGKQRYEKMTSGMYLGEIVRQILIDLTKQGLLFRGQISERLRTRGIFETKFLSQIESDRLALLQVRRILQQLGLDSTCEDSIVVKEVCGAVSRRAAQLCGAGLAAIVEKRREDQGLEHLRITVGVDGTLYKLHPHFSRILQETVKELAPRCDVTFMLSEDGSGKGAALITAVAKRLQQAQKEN
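Signal: coupled resazurin-to-resorufin fluorescence, Ex 525/Em 613 nm. Test system: in-house human HKDC1 enzyme, G6PDH and diaphorase coupling enzymes. Quantity: HKDC1 5 µg/mL. Timing: 90 min reaction at room temperature, dark.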
Large screens that a line does not name were inactive. A selection follows.

CC1(OC(=O)CCc2ccccc2)C(=O)C=C2C=C(c3ccc(C#N)cc3)N(Cc3ccccc3)C=C2C1=O (stereo not drawn)	none
O=C(N/N=C/c1ccc(O)cc1O)/C(=C/c1ccccc1)CCO	HKDC1 act -40
O=C1C=C(Nc2ccccc2C(=O)O)c2ccccc2C1=O	none
COC(=O)c1ccccc1NC1=C/C(=N\S(=O)(=O)c2cccs2)c2ccccc2C1=O	none
COc1cccc2c1C(=O)C=C(C)C2=O	HKDC1 act -43
S=C(NCCc1ccc(Cl)cc1)NCc1ccccc1	HKDC1 act -63
Oc1ccc(Br)cc1CNc1cccc2cccnc12	none
CC(=NNC(=S)N1CC2CCC(CC2)C1)c1ccncn1	HKDC1 act -54
CC1(C)Cc2c(c(N3CCOCC3)nc3sc4c(NCC5CCCO5)nnnc4c23)CS1 (stereo not drawn)	none
Cc1ccc(S(=O)(=O)/N=C2\C=C(Nc3cccc(C(=O)O)c3)C(=O)c3ccccc32)c(C)c1	none
O=C(O)CCNc1cc(N2CCN(C(=O)c3ccco3)CC2)c2noc3c2c1C(=O)c1ccccc1-3	none
O=c1c2ccccc2nc2n1CCC2	none
O=C(O)c1ccccc1-c1ccc(/C=c2\sc3nc4cc(Br)cnc4n3c2=O)o1	none
COC1(NS(=O)(=O)c2ccc(Br)cc2)C(C)=CC(=O)C=C1C	none
C[n+]1c(-c2ccccc2)cc2c(=Cc3ccccc3)c3ccccc3n21	none
COC(=O)c1ccc(CCc2cc(O)c(Br)cc2O)cc1	none
CCOC(=O)C1CCN(C(=O)Nc2ccc3nc(-c4ccco4)c(-c4ccco4)nc3c2)CC1	none
O=C1C(=Cc2ccc(Br)o2)C(=O)c2ccccc21	none
Cc1ccccc1C(=O)Nc1ccc2c(C#N)c3nc4ccccc4nc3n2c1	none
CCc1ccc(S(=O)(=O)Nc2cc(SCC(=O)O)c(O)c3ccccc23)cc1	none
Cc1ccc2oc(C(=O)N3CCC(N4CCSCC4)CC3)c(C)c2c1	none
CN(C)c1ccc(C=c2c3ccccc3n3c2cc(-c2ccccc2)[n+]3C)cc1	none
Oc1ccc2ccccc2c1C=Nc1ccccc1Br	none
COc1cc2c(C#N)c(N3CCc4ccccc4C3)nc(N)c2c(N)n1	none
O=C1C(Cl)=C(NC(=O)c2ccccc2)C(=O)C(Cl)=C1NC(=O)c1ccccc1	none
Cc1ccc(NC2c3ncccc3C(=O)N2c2ccccc2C)cc1C (stereo not drawn)	none
CC(C)c1nc2oc3c(=O)[nH]cnc3c2c2c1COC(C)(C)C2	none
COc1cc(/C=C2\SC(=O)N(c3cccc(Cl)c3)C2=O)cc([N+](=O)[O-])c1O	none
CCc1nc2c(c(=O)c3ccccc3n2C)c(=O)n1-c1ccc(F)cc1	none
O=C(/C=C/c1ccc(Br)o1)OCc1nc2ccsc2c(=O)[nH]1	none
O=C1C(N2CCOCC2)=C(n2nnc3ccccc32)C(=O)c2ccccc21	none
O=C(CN1CCCc2ccccc21)N/N=C/c1ccc(O)cc1O	HKDC1 act -43.3
CC(=O)NC1C(=O)N(CCN2CCOCC2)c2ccc(Br)cc21 (stereo not drawn)	none
CCOC(=O)c1c(C)sc2c1N(C(=O)CCl)c1cc(Cl)ccc1S2	none
Cc1ccc(-c2nc(NC(=O)CSc3cc(C)c4ccccc4n3)ns2)cc1	none
CC(=O)Nc1ccc(S(=O)(=O)NCCC(=O)OC(C)C(=O)c2ccc(C)cc2)cc1 (stereo not drawn)	none
CCOC(=O)c1c(C)[nH]c(C2=NNC(=NC3CC3)SC2)c1C	HKDC1 act -77.3
COc1cc(/C=C2/C(=O)NN(c3ccc(Cl)c(Cl)c3)C2=O)cc([N+](=O)[O-])c1O	none
COc1ccccc1NC(=S)NN=C(C)c1ccccn1	HKDC1 act -40.8
Cc1ccccc1OCCCN1C(=O)C(=O)c2cccc(C)c21	none
COc1ccc(NC(=O)CSc2ccc(-c3ccco3)nn2)cc1OC	none
NC(=S)N=Nc1c(O)cc(O)c2[nH]c(=O)ccc12	none
FC(F)Sc1ccc(N=C2NN=C(c3ccc4c(c3)OCCO4)CS2)cc1	HKDC1 act -101.0
O=C(CNC(=O)/C=C/c1ccco1)N=Nc1c(O)[nH]c2ccccc12	none
O=C1C(SCCO)=C(SCCO)C(=O)c2ccccc21	none
Cc1cc2cc(CCNC(=O)c3ccc(S(=O)(=O)N4CCOCC4)cc3)c(=O)[nH]c2cc1C	none
CCOc1ccc2nc3cc(N=Nc4ccc(N)nc4N)ccc3c(N)c2c1	none
CCCCNC(=O)c1sc(=S)n2c1[nH]c(=O)c1ccccc12	none
Cc1ccc(S(=O)(=O)Nc2c(O)ccc3ccccc23)cc1	none
O=C(NC1=C(NC2CCS(=O)(=O)C2)C(=O)c2ccccc2C1=O)c1ccccc1 (stereo not drawn)	none
O=C(NCc1ccccn1)c1cc(S(=O)(=O)N2CCN(c3ccccc3)CC2)ccc1Cl	none
COC1=C(Br)C(=O)c2ncccc2C1=O	none
CCOc1ccc(N)c(SSc2cc(OCC)ccc2N)c1	HKDC1 act -41.9
O=c1c2ccccc2nc(/C=C/c2cccnc2)n1Cc1ccccc1	none
O=[N+]([O-])c1ccc(Sc2nc3ccccc3o2)c([N+](=O)[O-])c1	none
CC1=NOC(=O)/C1=C\c1ccc(-c2cc(Cl)ccc2Cl)o1	none
COc1ccc(/C=C/C(=O)NC(=S)NNC(=O)c2cnccn2)cc1	HKDC1 act -40
Cc1ccc(-n2c3nc(=O)[nH]c(=O)c-3cc3cc([N+](=O)[O-])ccc32)cc1C	none
CC(=O)Nc1ccc(C2=NNC(=Nc3ccc(S(=O)(=O)N4CCOCC4)cc3)SC2)cc1	HKDC1 act -339
O=C(Cc1ccc(Cl)cc1Cl)Nc1cccc(S(=O)(=O)Nc2ccccc2F)c1	HKDC1 act -41
COc1ccc(-c2csc(Nc3ccc(S(N)(=O)=O)cc3)n2)cc1	HKDC1 act -42
Cn1c(-c2ccccc2)c(C(=O)CC#N)c2ccccc21	HKDC1 act -45
COC1=CC(=O)C(OC)=C(OC)C1=O	none
NC(=O)[C@H]1CC2(CC(c3cccc(NC(=O)[C@H]4CCC(=O)N4)c3)=NO2)CN1C(=O)c1ccccc1 (stereo partly drawn)	none
S=C1Cc2ccccc2N1	HKDC1 act -302.6
Cc1onc(-c2ccccc2)c1C(=O)NC(=S)NNC(=O)c1ccccc1O	HKDC1 act -45
O=C(O)c1ccccc1N=Nc1c(O)[nH]c2ccc([N+](=O)[O-])cc12	none
Cc1ccc(C)c(S(=O)(=O)Nc2cc(SCC(=O)O)c(O)c3ccccc23)c1	none
CCOC(=O)C1=C(Cc2ccc(Cl)cc2)C(=O)c2ccccc2C1=O	none
O=c1oc2cc(Oc3c([N+](=O)[O-])cc(C(F)(F)F)cc3[N+](=O)[O-])ccc2c2c1CCCC2	none
O=c1c2c3nc4ccccc4nc3n(-c3ccc4c(c3)OCCO4)c2ncn1C1CCCC1	none
CCOC(=O)c1cc(-c2ccc(/C=C3/C(=O)N(c4ccc(C(=O)O)cc4)N=C3C)o2)ccc1Cl	none
Cc1cccc(/C=C/C(=O)c2ccc([N+](=O)[O-])o2)c1	none
COc1ccc(C(=O)/C=C/c2ccsc2)cc1CSCC(=O)O	none
O=C(NNC(=S)Nc1ccc(Cl)c(Cl)c1)c1ccccn1	HKDC1 act -57
CC(C(=O)O)N1C(=O)/C(=C/C=C/c2ccco2)SC1=S (stereo not drawn)	none
COC1=CC(=O)c2c(ccc3ncnc(N)c23)C1=O	none
O=C(Nc1ccc(F)cc1)C(=O)c1c(O)[nH]c2ccc([N+](=O)[O-])cc12	none
